D1 mod: D1 dopamine receptor (human) allosteric modulation | B-score at 10 µM | P21728 | AID 641 | hit rate 5.9% among 58,000 | HEK293 D1, CRE-luciferase, dopamine EC30 potentiation; actives deviate in either direction;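 active means luminescence count or its row- and column-corrected plate score outside the 99.7% band of the plate's sample wells, on either side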
JNK3 inh: JNK3 (human) kinase inhibition. purified JNK3 kinase activity, HTS. inhibition, % at 8 µM. hit rate 0.61% among 60,000. AID 746; in the data active means inhibition above about 17%;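 further: 0% = DMSO and 100% = reference inhibitor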
HEK293 NFkB inh: inhibitors of the PMA/ionomycin-induced NF-kB reporter in HEK293 cells | HEK-293 NF-kB luciferase reporter, luminescence | inhibition, % at 3 µM | hit rate 0.21% among 62,000;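 active means inhibition above the mean of all tested compounds plus 3 SD, cut at about 40% in these data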;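 further: 0% = stimulated DMSO wells and 100% = 10 µM reference inhibitor 5653914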
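System – HEK-293 cells with stable firefly luciferase reporter driven by four HIV NF-kB elements · Doses – one dose, 3 µM · Schedule – 1 h compound pre-incubation, 16 h PMA/ionomycin at 37 °C · Technique – luminescence from luciferase substrate reagent · Measure – percent inhibition normalized per plate to DMSO and reference-inhibitor controls · Replicates – tested once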
SF1 activator: activators of human nuclear receptor SF-1; Q13285; CHO-K1 Gal4-SF-1 LBD luciferase reporter; % increase over DMSO SF-1-specific signal; activation, % at 10 µM; hit rate 1.9% among 65,000; AID 522;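 active means activation above the mean activation of all tested compounds plus 3 SD, cut at about 50% in these data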
Target sequence (Q13285 whole entry, looked up, the tested form may be a part): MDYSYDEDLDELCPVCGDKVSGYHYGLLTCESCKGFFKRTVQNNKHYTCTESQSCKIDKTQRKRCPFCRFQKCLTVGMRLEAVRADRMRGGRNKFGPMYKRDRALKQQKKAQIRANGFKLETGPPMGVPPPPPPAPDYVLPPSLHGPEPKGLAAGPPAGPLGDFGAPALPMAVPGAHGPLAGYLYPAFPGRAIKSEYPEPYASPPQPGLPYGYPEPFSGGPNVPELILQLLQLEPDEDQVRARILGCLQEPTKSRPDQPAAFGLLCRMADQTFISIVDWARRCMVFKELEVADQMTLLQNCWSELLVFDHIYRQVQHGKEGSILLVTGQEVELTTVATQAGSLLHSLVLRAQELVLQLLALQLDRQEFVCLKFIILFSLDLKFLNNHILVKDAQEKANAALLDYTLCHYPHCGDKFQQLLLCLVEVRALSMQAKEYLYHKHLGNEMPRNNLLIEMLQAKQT
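System: CHO-K1 cells with Gal4–hSF-1 LBD chimera plus Gal4-driven luciferase; quantity: 4,000 CHO-K1 cells per well; compound: one dose, 10 µM compound, 1% DMSO; times: 20 h compound treatment, 37 °C; measured by: SteadyLite luciferase luminescence; read-out: percent activation versus DMSO; benchmarks: DMSO and mock-transfected background; replicates: one test per compound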
RORa activator: RORA (human) activation; CHO-K1 Gal4-RORA LBD luciferase reporter, luminescence; percent increase over mock-subtracted basal signal; activation, % at 10 µM; hit rate 1.5% among 65,000; AID 560;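 active means activation above the mean of all tested compounds plus 3 SD, cut at about 49% in these data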;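 further: 0% = DMSO-treated RORA cells and 100% = added signal equal to DMSO minus mock-transfected cells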
D1 mod confirm: confirmation of human D1 dopamine receptor allosteric modulators. shares compounds with D1 mod. HEK293 D1 CRE-luciferase, dopamine EC30 potentiation; stronger effect = higher value. luminescence at 10 µM. hit rate 88% among 2,200;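 active means luminescence in either of two replicates above the same-plate mean plus 3 SD of the low-dose dopamine control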
D1 no dopamine: D1 (human) signaling in absence of dopamine; HEK293 D1 CRE-luciferase, luminescence, no dopamine; stronger effect = higher value; AID 646; shares compounds with D1 mod; hit rate 0.8% among 1,900; luminescence at 10 µM; in the data active means luminescence above about 3900
Isoprot counter: counter-screen for D1 modulators: isoproterenol response in HEK293 cells; shares compounds with D1 mod; HEK293 D1 CRE-luciferase, isoproterenol EC30 counter-screen; calls only at 10 µM; hit rate 63% among 2,200;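 active means luminescence in either replicate above plate mean of wells with a partly effective reference agonist dose plus 3 SD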;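 further: isoproterenol raises cAMP through native beta-adrenoceptor Gs so signal bypasses D1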
The depositor's hits bear a star; i = inactive; / = no result shown; + = active, no number. In the library only some 7.9% were active in any assay of this set; here they are far more common.

SMILES	D1 mod	JNK3 inh	HEK293 NFkB inh	SF1 activator	RORa activator	D1 mod confirm	D1 no dopamine	Isoprot counter
COC(=O)c1c(-c2ccc(F)cc2)csc1NC(=O)c1ccco1	3.3*	/	/	/	/	8568*	1648	i
COc1ccc(N2CCN(S(=O)(=O)c3cccc4cccnc34)CC2)cc1	8.7*	-9	8	8	-4	19744*	1632	+
COc1ccc(CNC(=O)CN(C(=O)c2cc3sccc3n2C)C2CCCC2)cc1	-0.38	3	10	-2	-17	/	/	/
N#Cc1nc(-c2ccc(OCc3ccccc3)cc2)oc1NCc1ccco1	-0.57	3	13	1	-2	/	/	/
c1ccc(CNc2nc3ccccc3n3cnnc23)nc1	9.2*	-1	-10	4	-6	13992*	/	+
COc1ccc(-c2nn(C)c(=O)c3ccccc23)cc1CNC(=O)c1ccco1	4.5*	0	15	-16	-5	16184*	1660	+
CCc1nc(SCCO)c2oc3ccccc3c2n1	10*	5	-1	-12	3	17028*	/	+
Cc1cccc(N(C)C(=O)c2cc3cc4ccc(C)cc4nc3o2)c1	3.4	-6	14	36	23	/	/	/
CCOC(=O)c1[nH]c(C)c(C(=O)OCc2c(C)noc2C)c1C	5.1*	-1	13	-8	3	7568*	880	+
O=c1c2ccccc2nc(SCc2cn3ccsc3n2)n1-c1ccccc1F	5.7*	11	18	19	-10	14876*	1836	+
CCOC(=O)c1nc(-c2ccccc2)oc1N(C)C	4*	-6	7	1	8	9692*	1608	i
Cc1cc(C)nc(SCc2nc(N)nc(-c3ccccc3O)n2)n1	13*	12	-4	25	-6	17172*	1668	+
CCOc1ccc(N/C(SC)=C(/C#N)C(N)=O)cc1	5*	/	17	-8	-19	6796*	1504	i
COc1cc2c(cc1OC)-c1cc(NC3CCCC3)nc(=O)n1CC2	8.5*	-2	12	14	6	14200*	1764	+
O=C(NCCc1cn2ccsc2n1)C1CCCCC1	-0.32	-5	5	1	-9	/	/	/
c1cncc(-c2nc(N3CCCCCC3)c3ccccc3n2)c1	12*	-3	24	-2	8	14412*	1464	+
CC(C#N)Sc1nc2ccccc2c(=O)n1-c1ccccc1 (stereo not given)	9.2*	-3	16	2	-10	22624*	1776	+
CC1(C)Cc2nc3oc4c(NCc5ccccc5)ncnc4c3cc2CO1	0.2	5	16	-7	2	/	/	/
CCOC(=O)c1[nH]c2ccc(C)cc2c1N=CN(CC)CC	/	-5	/	9	-3	/	/	/
Cc1ccc(Cn2nnc3c(=O)n(Cc4cc(C)ccc4C)cnc32)cc1	-0.39	3	2	-2	-24	/	/	/
CC1CCc2sc3ncnc(N4CCOCC4)c3c2C1 (stereo not given)	19*	-1	5	-1	-11	14216*	1432	+
CC(C)N1C(=O)C2C(c3ccccc3O)NC(C)(C(=O)O)C2C1=O (stereo not given)	/	-1	20	-17	-20	/	/	/
O=C1NC(c2ccco2)Nc2ccccc21 (stereo not given)	-0.069	-2	4	3	-1	/	/	/
CC(C)CN1CN(S(=O)(=O)c2cccs2)c2nc3ccccc3nc21	11*	6	7	15	-2	18664*	1708	+
COc1ccc(-c2cc3nc(C)cc(NCCO)n3n2)cc1	/	-3	2	8	1	/	/	/

Compound activity deposited in PubChem BioAssay by several laboratories.
